In ChEMBL document CHEMBL1153234, “Synthesis and biological evaluation of nitrogen-containing chalcones as possible anti-inflammatory and antioxidant agents” (Bioorg Med Chem Lett, 2010) one finds inhibition and Activity data, which are given here for 27 compounds.

For assay [1], the target named is T1, Beta-glucuronidase (Homo sapiens) (UniProt P08236).
T1 sequence (whole entry): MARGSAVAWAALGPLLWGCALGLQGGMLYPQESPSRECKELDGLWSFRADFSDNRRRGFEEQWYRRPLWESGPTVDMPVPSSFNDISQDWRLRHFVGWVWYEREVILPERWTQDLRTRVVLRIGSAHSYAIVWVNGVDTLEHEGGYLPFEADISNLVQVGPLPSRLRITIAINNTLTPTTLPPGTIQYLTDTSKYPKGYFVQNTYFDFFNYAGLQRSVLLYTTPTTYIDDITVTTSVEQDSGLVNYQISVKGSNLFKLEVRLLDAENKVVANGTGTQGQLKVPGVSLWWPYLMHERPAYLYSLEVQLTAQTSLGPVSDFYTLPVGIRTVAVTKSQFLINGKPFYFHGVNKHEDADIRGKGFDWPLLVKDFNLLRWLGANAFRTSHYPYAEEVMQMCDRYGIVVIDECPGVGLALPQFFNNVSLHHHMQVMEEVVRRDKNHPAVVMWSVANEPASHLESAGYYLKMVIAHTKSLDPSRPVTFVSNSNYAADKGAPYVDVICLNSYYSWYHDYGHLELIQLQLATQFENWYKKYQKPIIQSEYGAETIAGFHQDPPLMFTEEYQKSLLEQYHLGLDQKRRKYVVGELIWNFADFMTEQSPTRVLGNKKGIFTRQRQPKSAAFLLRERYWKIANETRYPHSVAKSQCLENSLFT
Kind of assay: Inhibition of beta-glucuronidase at 10 uM. In short, it runs like this: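 Test sample from a 1 mM stock in 0.1 M acetate buffer pH 7.4 was preincubated 5 min at 37 °C with 2.5 mM p-nitrophenyl β-D-glucopyranosiduronic acid. β-Glucuronidase was then added and the mixture incubated 30 min. The reaction was stopped with 0.5 N NaOH and read at 410 nm. Salicylic acid (1 mM) was the reference. Values are means of n = 2.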

The target of assay [2] is T2, Prostaglandin G/H synthase 2 (Ovis aries) (UniProt P79208).
T2 sequence (whole entry): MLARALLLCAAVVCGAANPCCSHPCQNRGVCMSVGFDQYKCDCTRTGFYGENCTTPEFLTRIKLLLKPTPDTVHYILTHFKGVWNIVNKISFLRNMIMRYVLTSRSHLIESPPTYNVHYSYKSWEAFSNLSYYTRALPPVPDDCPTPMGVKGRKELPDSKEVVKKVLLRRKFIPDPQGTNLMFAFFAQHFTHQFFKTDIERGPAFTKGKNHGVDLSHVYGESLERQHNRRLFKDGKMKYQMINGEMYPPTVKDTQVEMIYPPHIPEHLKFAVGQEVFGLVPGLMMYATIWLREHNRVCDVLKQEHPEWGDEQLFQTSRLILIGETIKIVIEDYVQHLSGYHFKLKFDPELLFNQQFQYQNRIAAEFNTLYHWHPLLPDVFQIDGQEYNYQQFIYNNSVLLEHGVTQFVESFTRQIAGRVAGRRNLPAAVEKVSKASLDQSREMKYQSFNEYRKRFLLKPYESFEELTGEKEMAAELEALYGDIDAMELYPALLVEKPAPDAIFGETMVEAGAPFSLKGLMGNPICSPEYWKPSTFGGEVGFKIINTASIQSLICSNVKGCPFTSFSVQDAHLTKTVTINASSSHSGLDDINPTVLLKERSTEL
The assay can be described thus: Inhibition of ovine COX2 at 1 mM by colorimetric assay. In short, it runs like this:
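Ovine COX-2 was tested with a colorimetric screening kit. Enzyme, heme and assay buffer were preincubated 5 min at 25 °C with test sample added from a 1 mM solution. Colorimetric substrate and arachidonic acid were then added, followed by a further 5 min at 25 °C. Absorbance was read at 590 nm, and % activity = inhibitor-well/no-inhibitor-well absorbance × 100. Values are means of n = 2.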

The test system of assay [3] is Radical scavenging activity. Kind of assay: Antioxidant activity assessed as DPPH radical scavenging activity at 10 uM. The class given is functional. In short, it runs like this:
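Test sample from a 1 mM stock in absolute ethanol was mixed with DPPH radical (10^-4 M in absolute ethanol). Absorbance was read at 517 nm after 20 min. Quercetin served as reference. Values are means of n = 2.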
(Loss of DPPH colour is used to gauge radical scavenging.)

Assay [4] is described as follows: Inhibition of trypsin at 10 uM. In short, it runs like this: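 Trypsin (0.075 mg/mL) was preincubated 20 min with test sample from a 1 mM stock. The reaction was stopped with 5% trichloroacetic acid and centrifuged. Acid-soluble protein was measured by the Lowry method. Salicylic acid (10^-6 M) was the reference. Values are means of n = 2.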
Assay [5] concerns the target T3, Prostaglandin G/H synthase 1 (Ovis aries) (UniProt P05979).
T3 sequence (whole entry): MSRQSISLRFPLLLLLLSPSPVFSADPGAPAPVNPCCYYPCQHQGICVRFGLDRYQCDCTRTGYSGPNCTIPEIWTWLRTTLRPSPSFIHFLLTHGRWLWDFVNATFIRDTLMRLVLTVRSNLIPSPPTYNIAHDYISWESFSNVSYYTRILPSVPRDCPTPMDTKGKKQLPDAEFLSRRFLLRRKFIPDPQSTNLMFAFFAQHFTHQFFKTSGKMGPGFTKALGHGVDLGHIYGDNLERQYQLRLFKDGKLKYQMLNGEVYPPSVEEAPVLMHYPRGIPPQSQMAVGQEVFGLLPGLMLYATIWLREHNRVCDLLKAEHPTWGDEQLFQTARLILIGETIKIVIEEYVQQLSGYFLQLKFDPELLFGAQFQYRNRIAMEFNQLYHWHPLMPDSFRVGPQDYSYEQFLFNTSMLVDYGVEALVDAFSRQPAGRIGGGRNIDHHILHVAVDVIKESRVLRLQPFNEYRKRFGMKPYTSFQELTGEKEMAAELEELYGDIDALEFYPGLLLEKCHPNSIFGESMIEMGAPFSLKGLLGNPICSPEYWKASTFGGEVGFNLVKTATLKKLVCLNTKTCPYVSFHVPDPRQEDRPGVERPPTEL
The following applies: at 1 mM.

Activity calls are given as the source filed them. The rule behind the calls is not given here.

The term inhibition denotes how much of the control response was suppressed.

Consider `COc1cc(OC)c(C(=O)/C=C/c2cccc(F)c2)c(O)c1CN1CCCCC1`, for which the inhibition was 7.06% in assay [1] and 21.7% in assay [2]. For the same compound, the Activity in assay [3] was found to be 14.6%.

Consider `COc1cc(OC)c(C(=O)/C=C/c2cccc(Br)c2)c(O)c1CN1CCOCC1`, for which the inhibition in assay [1] is 29.3%; in assay [2], 22.4%; in assay [4], 1.2%. In addition, the Activity in assay [3] is 10.1%.

Regarding `COc1cc(OC)c(C(=O)/C=C/c2cccc(Cl)c2)c(O)c1CN1CCOCC1`, the inhibition in assay [1] was determined as 13.9%; in assay [2] it was 48.2%; in assay [4], 1.1%. Also, the Activity in assay [3] came to 21.9%.

In the case of `COc1cc(OC)c(C(=O)/C=C/c2cccc(Br)c2)c(O)c1CN1CCCC1`, the inhibition in assay [1] was determined as 59.8%; in assay [2], 19.9%; in assay [4] it was 1.3%. In assay [3], the Activity came to 35.7%.

Consider `COc1cc(OC)c(C(=O)/C=C/c2ccccc2Cl)c(O)c1CN1CCN(C)CC1`, for which the inhibition was 35.5% in assay [1], 68.8% in assay [2], 0.1% in assay [4] and 11.9% in assay [5]. The Activity in assay [3] amounted to 10.8%.

As for `COc1cc(OC)c(C(=O)/C=C/c2cccc(Br)c2)c(O)c1CN1CCCCC1`, the inhibition in assay [1] was 15.4%; in assay [2] it was 87.5%; in assay [4], 2.8%; in assay [5] it was 21.7%. In assay [3], the Activity worked out at 33%.

Consider `COc1cc(OC)c(C(=O)/C=C/c2ccccc2Cl)c(O)c1CN1CCCC1`, for which the inhibition in assay [1] was found to be 32.4%; in assay [2] it was 42.5%; in assay [4], 0.8%. Also, the Activity in assay [3] came to 7.89%.

Take `COc1cc(OC)c(C(=O)/C=C/c2cccc(Cl)c2)c(O)c1CN1CCCC1`: the inhibition was 14.8% in assay [1], 29.6% in assay [2] and 0.9% in assay [4]. In addition, in assay [3], the Activity came out at 3.1%.

On to `O=c1c(O)c(-c2ccc(O)c(O)c2)oc2cc(O)cc(O)c12`, for which, in assay [3], the Activity came out at 86.3%.

As to `COc1cc(OC)c(C(=O)/C=C/c2ccccc2Br)c(O)c1CN1CCCC1`, the inhibition in assay [1] came to 34.7%; in assay [2] it was 20.4%; in assay [4] it was 1.5%. For the same compound, the Activity in assay [3] was found to be 25%.

As to `COc1cc(OC)c(C(=O)/C=C/c2cccc(Cl)c2)c(O)c1CN1CCN(C)CC1`, the inhibition in assay [1] stood at 23.7%; in assay [2] it was 77.8%; in assay [4], 1.3%; in assay [5], 28.7%. Also, the Activity in assay [3] was 5.2%.

On to `COc1cc(OC)c(C(=O)/C=C/c2ccccc2Br)c(O)c1CN1CCCCC1`, for which the inhibition in assay [1] amounted to 39.9%; in assay [2] it was 69.8%; in assay [4], 2.1%. In addition, the Activity in assay [3] came to 58.3%.

Regarding `COc1cc(OC)c(C(=O)/C=C/c2ccccc2Br)c(O)c1CN1CCOCC1`, the inhibition was found to be 32.8% in assay [1], 42.3% in assay [2] and 1.6% in assay [4]. In addition, the Activity in assay [3] was 16.7%.

For `COc1cc(OC)c(C(=O)/C=C/c2cccc(F)c2)c(O)c1CN1CCN(C)CC1`, the results for the inhibition in assay [1] and in assay [2] were 26.7% and 24.6%, respectively. Besides, the Activity in assay [3] came to 18.4%. Besides, in assay [4], the inhibition result was “inactive”.

Consider `COc1cc(OC)c(C(=O)/C=C/c2cccc(Cl)c2)c(O)c1CN1CCCCC1`, for which the inhibition in assay [1] came to 66%; in assay [2], 87.9%; in assay [4], 0.5%; in assay [5], 25.2%. Moreover, the Activity in assay [3] came to 20.9%.

Consider `COc1cc(OC)c(C(=O)/C=C/c2ccccc2F)c(O)c1CN1CCCCC1`, for which the inhibition in assay [1] came to 56.6%; in assay [2], 19.9%; in assay [4] it was 1.4%. Further, the outcome in assay [3] was inactive.

Take `COc1cc(OC)c(C(=O)/C=C/c2ccccc2Cl)c(O)c1CN1CCOCC1`: the inhibition in assay [1] was determined as 48.1%; in assay [2] it was 25.6%. Further, in assay [3], the Activity was 24.8%. The inhibition entry in assay [4] is “inactive”.

In the case of `COc1cc(OC)c(C(=O)/C=C/c2ccccc2F)c(O)c1CN1CCN(C)CC1`, the inhibition entry in assay [1] and in assay [4] was “inactive” throughout. The inhibition came out at 44.9% in assay [2] and 19.2% in assay [5]. Further, the Activity in assay [3] was 35.3%.

On to `COc1cc(OC)c(C(=O)/C=C/c2ccccc2Cl)c(O)c1CN1CCCCC1`, for which the inhibition amounted to 31.2% in assay [1], 91.5% in assay [2], 0.7% in assay [4] and 30.4% in assay [5]. In assay [3], the Activity came to 18.4%.

Regarding `COc1cc(O)c(CN2CCCC2)c(O)c1C(=O)/C=C/c1ccccc1F`, in assay [1], the inhibition result was “inactive”. The inhibition was determined as 21.4% in assay [2] and 1.2% in assay [4]. In addition, the Activity in assay [3] came to 32.9%.

On to `COc1cc(OC)c(C(=O)/C=C/c2ccccc2Br)c(O)c1CN1CCN(C)CC1`, for which the inhibition in assay [1] is 42%; in assay [2] it was 48.9%; in assay [4] it was 1.2%. Further, the Activity in assay [3] amounted to 27.8%.

`COc1cc(OC)c(C(=O)/C=C/c2cccc(F)c2)c(O)c1CN1CCOCC1`: the figures for the inhibition in assay [1], in assay [2] and in assay [4] were 10.8%, 38.9% and 19.5%, respectively. For the same compound, the Activity in assay [3] was 24%.

Regarding `COc1cc(OC)c(C(=O)/C=C/c2cccc(F)c2)c(O)c1CN1CCCC1`, the inhibition in assay [1] worked out at 19.4%; in assay [2], 21.4%; in assay [4] it was 1.3%. The Activity in assay [3] amounted to 11.7%.

For the compound `O=C(O)c1ccccc1O`, the inhibition stood at 23.3% in assay [1] and 89.2% in assay [4].

Take `COc1cc(OC)c(C(=O)/C=C/c2ccccc2F)c(O)c1CN1CCOCC1`: the results for the inhibition in assay [1], in assay [2] and in assay [4] were 21.8%, 27.1% and 2%, respectively. Also, the Activity in assay [3] was 19.2%.

Regarding `CC(=O)Oc1ccccc1C(=O)O`, the inhibition in assay [2] stood at 35.1%.

With `COc1cc(OC)c(C(=O)/C=C/c2cccc(Br)c2)c(O)c1CN1CCN(C)CC1`, the inhibition in assay [1] was determined as 75.4%; in assay [2] it was 33.3%; in assay [4] it was 1.4%. For the same compound, the Activity in assay [3] was 37%.
